# Test results from article PMC10404122 (Drug Design, Development and Therapy, 2023).
# Key:
# [1] = plasma concentration; cited from earlier work
# [2] = cited from earlier work
# [3] = cited from earlier work; remark: listed apart in the source
# [4] = Population pharmacokinetic model; format: in vivo, human; settings: ICU patients, iv, 304 samples from 108 patients, two-compartment model
# How it was run: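 NONMEM fit with FOCE with interaction. One- vs two-compartment chosen by goodness-of-fit plots. Covariates tested: sex, age, weight, ALB, Scr, Cockcroft-Gault Ccr, CKD-EPI eGFR, CRRT, APACHE II. Forward inclusion at P < 0.05 (ΔOFV −3.84), backward elimination at P < 0.001 (ΔOFV −10.828). Robustness checked with 1000 bootstrap resamples (median, 2.5–97.5 percentiles). VPC, NPDE and external-set MPE/RMSE also run.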
# [5] = Stability of plasma samples; format: in vitro ADME; settings: human plasma (EDTA), −20 °C, HPLC-MS/MS of A2-2
substance,measurement,setting,value
teicoplanin,concentration inducing adverse effects: thrombocytopenia,[1],≥ 40000 ng/mL
same,plasma protein binding rate,[2],over 90%
same,patients in whom the standard dosing regimen was insufficient to achieve 10 mg/L,"[3]; 400 mg q12h×3, 400 mg qd, within the initial three days",more than 50%
same,elimination half-life,[3],169 h
same,"Q, inter-compartmental clearance, final model estimate",[4],3.08 L/h
same,"Vc, volume of the central compartment, final model estimate",[4],14.4 L
same,"Vp, volume of the peripheral compartment, final model estimate",[4],51.6 L
same,time for which plasma samples were found to be stable,[5],at least 41 days
